Most compounds without a hit are left out; they make up all but 1.3% or so of the library.
LEDGF integ inh – blocks HIV-1 LEDGF/p75-dependent DNA integration; TR-FRET IN-LEDGF/p75 DNA integration, Eu/Cy5; inhibition, % at 3.7 µM; actives 0.64% (n = 370,000); AID 743269;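 active = inhibition above the screen-wide mean plus 3 SD, cut at about 13% in these data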;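 also: signal is the Cy5 over europium emission ratio at 671 and 618 nm; 0% = plate median of compound wells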
CASP6 VEID inh – caspase-6 (human) enzyme inhibition. P55212. purified caspase-6, Z-VEID-R110 cleavage fluorescence. inhibition, % at 12.5 µM. actives 0.53% (n = 350,000). AID 686996;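 active = mean inhibition across replicates at least about 35%, with every replicate also reaching that limit, limit read from the data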;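 also: 0% = median of neutral control wells and 100% = no fluorescence left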
UCH37 DUB inh – human UCH37 deubiquitinating enzyme inhibition; Q9Y5K5; purified proteasome/UCH37, Ub-AMC cleavage fluorescence; inhibition, % (test concentration not listed); actives 0.33% (n = 330,000); AID 588478;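 active = mean inhibition over replicate wells above about 20%, limit read from the data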;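 also: 0% = compound-free wells with enzyme and 100% = wells lacking proteasome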
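Material: human UCH37 enzyme supplied as purified proteasome complex / Amount: 0.15 nM proteasome as dispensed / Buffer or medium: pH 7.4 Tris-HCl (50 mM) with ovalbumin, ATP-MgCl2, DTT / Times: preincubation 30 min, reaction 25 min, room temperature / Technique: AMC fluorescence from Ub-AMC cleavage, excitation 355 nm, emission 460 nm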
TDP2 inh – blocks human TDP2 phosphodiesterase activity; recombinant TDP2, T5PNP hydrolysis, p-nitrophenol absorbance 415 nm; AID 720702; actives 0.34% (n = 370,000); O95551; inhibition, % at 12.8 µM;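 active = inhibition above the mean of all tested compounds plus 3 SD, set per campaign, cut at about 25% in these data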;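 also: 0% = DMSO with enzyme and 100% = buffer with substrate but no TDP2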
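test system = human TDP2 enzyme | input = TDP2 enzyme at 120 nM final | medium = 50 mM Tris-HCl pH 7.5 with Mg2+, KCl, DTT, BSA | also added = T5PNP substrate, 5 mM | times = 2 h at 37 °C | technique = epi absorbance | benchmarks = high control without enzyme, low control DMSO plus TDP2 | replication = each compound tested once, singlicate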
NSD2 HMT inh – blocks human histone methyltransferase NSD2. O96028. NSD2 peptide methylation, AlphaScreen, 120 min. inhibition, % at 12.5 µM. actives 0.54% (n = 310,000); in the data active = inhibition above about 50%
The depositor's hits bear a star.

What do the screens show for `O=C(NNS(=O)(=O)c1ccc(F)cc1)c1ccccc1F`?
LEDGF integ inh: -5.5; CASP6 VEID inh: 46.0*; UCH37 DUB inh: -1.4; TDP2 inh: -1.1; NSD2 HMT inh: -1.9

How did CCC(CO)Oc1cc(NCc2ccccc2)c2ncn(C(C)C)c2c1 (configuration not stated) do in these assays?
LEDGF integ inh: 0.8; CASP6 VEID inh: 15.3; UCH37 DUB inh: 6.6; TDP2 inh: 2.6

What do the screens show for `N#Cc1c(/N=C/c2ccc(-c3ccccc3C(=O)O)o2)sc2c1CCCC2`?
LEDGF integ inh: -0.2; CASP6 VEID inh: 56.7*; TDP2 inh: 0.7; NSD2 HMT inh: 44.8

What do the screens show for `COc1cc(NC(=O)c2cccnc2)c(Cl)cc1NC(=O)c1ccccc1`?
LEDGF integ inh: 0.6; CASP6 VEID inh: 63.8*; UCH37 DUB inh: 0.9; TDP2 inh: 10.2; NSD2 HMT inh: -1.2

What do the screens show for `O=C1Cc2ccccc2C(=O)N1Cc1ccccc1`?
LEDGF integ inh: 6.5; UCH37 DUB inh: 26.3*; TDP2 inh: -4.6; NSD2 HMT inh: 3.9

How did Cc1ccc(C(=O)NN=C(CC(C)C)c2ccccc2)cc1 do in these assays?
UCH37 DUB inh: 4.6

How did O=C(O)CCN1CC2([N+](=O)[O-])C=CC(=O)C([N+](=O)[O-])(C1)C2CC(=O)c1ccccc1 (configuration not stated) do in these assays?
LEDGF integ inh: 8.2; CASP6 VEID inh: 42.9*; UCH37 DUB inh: 12.8; TDP2 inh: 8.9; NSD2 HMT inh: 33.6

How did COc1cc([N+](=O)[O-])cc(C=NNC(=O)c2cc(-c3ccccc3)nc3ccccc23)c1O do in these assays?
UCH37 DUB inh: -4.9

Results for COc1ccc(C=NNS(=O)(=O)c2ccc(Cl)cc2)cc1COc1ccccc1[N+](=O)[O-] ?
UCH37 DUB inh: 3.2

How did COCc1cc(C=NNC(=O)COc2ccccc2)ccc1OC do in these assays?
UCH37 DUB inh: 2.9

Results for CCc1nnc(NN=Cc2c(F)cccc2Cl)n1N ?
UCH37 DUB inh: 8.3

Results for CCOc1ccc(C(C)=NNC(=O)c2nnn(-c3nonc3N)c2-c2cccs2)cc1 ?
UCH37 DUB inh: -217.2

Results for COCCNC(=S)NN=C(C)c1ccc(Cl)s1 ?
UCH37 DUB inh: 11.3

Results for CC(CC(=O)Nc1ccc(F)cc1)=NNC(=O)c1ccccn1 ?
UCH37 DUB inh: 3.1

How did CC(C)=CC(=O)Nc1nnc(C)s1 do in these assays?
LEDGF integ inh: -0.1; UCH37 DUB inh: 28.1*; TDP2 inh: 8.1; NSD2 HMT inh: -0.7

Results for Cc1ccc(NC(=S)NC(=O)/C=C/c2ccco2)c(O)c1 ?
LEDGF integ inh: 1.7; CASP6 VEID inh: 42.8*; UCH37 DUB inh: 1.4; TDP2 inh: -8.7; NSD2 HMT inh: 11.2

How did O=C1Cc2ccccc2C(=O)N1c1cccc(Cl)c1 do in these assays?
LEDGF integ inh: -5.1; CASP6 VEID inh: 35.2*; UCH37 DUB inh: 3.3; TDP2 inh: 3.9; NSD2 HMT inh: 1.2

Results for CC(C)c1nc2c(s1)CCc1onc(-c3ccc(Cl)cc3)c1-2 ?
LEDGF integ inh: 0.9; UCH37 DUB inh: 24.1*; TDP2 inh: -6.5

What do the screens show for `COc1cc(C=NNC(=O)c2cccnc2)ccc1OCC(=O)Nc1ccccc1Cl`?
UCH37 DUB inh: -180.9

How did Cc1cc(C)c(NC(=O)C2CCCN(S(=O)(=O)c3c(C)noc3/C=C/N(C)C)C2)c(C)c1 (configuration not stated) do in these assays?
LEDGF integ inh: -1.8; CASP6 VEID inh: -0.7; UCH37 DUB inh: 14.3; TDP2 inh: -8.6; NSD2 HMT inh: -6.6

How did CC1CCCCC12NC(=O)N(Cc1cc(=O)n3ccsc3n1)C2=O (configuration not stated) do in these assays?
LEDGF integ inh: -1.3; CASP6 VEID inh: 41.9*; UCH37 DUB inh: -1.0; TDP2 inh: 10.5; NSD2 HMT inh: -124.4

Results for O=C(CN1C(=O)S/C(=C\c2cccs2)C1=O)Nc1ccc(O)c(C(=O)O)c1 ?
LEDGF integ inh: 2.7; CASP6 VEID inh: 4.4; UCH37 DUB inh: 20.6*; TDP2 inh: -1.5; NSD2 HMT inh: 15.8

Source: PubChem BioAssay
